Screening data deposited in PubChem BioAssay by The Scripps Research Institute Molecular Screening Center.
Rows were chosen to be rich in hits. Some 1.8% of all compounds tested hit in one or more screens of this group.
M4 ag: CHRM4 agonism in calcium assay; 360,000 compounds, 0.14% hits; CHO-K1 hM4/Gqi5, Fluo-8 calcium fluorescence; vehicle 0%, full acetylcholine response 100%; P08173; activation, % at 3 µM;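 active = activation above the run mean over all test wells plus 3 SD, cut at about 32% in these data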;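 also: peak over basal fluorescence ratio per well then scaled between controls; 0% = DMSO wells and 100% = acetylcholine at EC100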
Target sequence (P08173 whole entry, looked up): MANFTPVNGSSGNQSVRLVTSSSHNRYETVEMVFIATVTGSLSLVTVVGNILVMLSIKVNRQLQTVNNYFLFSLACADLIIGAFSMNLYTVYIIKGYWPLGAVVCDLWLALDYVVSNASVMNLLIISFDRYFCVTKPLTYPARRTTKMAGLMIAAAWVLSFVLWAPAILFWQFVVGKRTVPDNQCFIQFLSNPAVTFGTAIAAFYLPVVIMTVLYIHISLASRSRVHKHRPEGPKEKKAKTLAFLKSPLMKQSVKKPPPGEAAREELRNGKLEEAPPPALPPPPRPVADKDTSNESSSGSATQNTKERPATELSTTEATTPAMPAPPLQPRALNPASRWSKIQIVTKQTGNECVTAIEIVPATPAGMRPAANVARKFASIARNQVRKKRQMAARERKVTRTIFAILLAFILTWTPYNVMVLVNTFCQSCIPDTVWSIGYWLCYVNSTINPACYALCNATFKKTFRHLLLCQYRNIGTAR
M5 PAM: positive allosteric modulators of human muscarinic M5 receptor. P08912. CHO-K1 hM5, Fluo-8 calcium, ACh EC20 PAM; 0% = ACh EC20, 100% = ACh EC100. AID 624038. 360,000 compounds, 0.3% hits. activation, % at 3 µM;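 active = activation above the run cutoff, the mean activation of all test compounds plus 3 SD, cut at about 18% in these data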
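Replicates: One well per compound, no replicates | System: Human M5 receptor in CHO-K1 cells | Benchmarks: Low control EC20 acetylcholine (0%), high control EC100 acetylcholine (100%) | Probe or stimulus: Acetylcholine, EC20 level | Times: Fluo-8 loading 80 min at 37 °C plus 30 min room temperature | Signal: Intracellular calcium via Fluo-8 fluorescence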
M5 ag: agonists of human muscarinic M5 receptor (CHRM5); P08912; CHO-K1 hM5 cells, Fluo-8 calcium fluorescence; 0% DMSO wells, 100% maximal acetylcholine response; activation, % at 3 µM; 360,000 compounds, 0.19% hits; AID 624037;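 active = activation above the run's mean over test compounds plus 3 SD, cut at about 23% in these data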;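 also: signal is peak over basal fluorescence ratio across the kinetic read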
M4 PAM: CHRM4 positive allosteric modulation; P08173; activation, % at 3 µM; AID 624126; CHO-K1 hM4/Gqi5, Fluo-8 calcium fluorescence, ACh EC20; 0% = ACh EC20, 100% = maximal ACh; 360,000 compounds, 0.4% hits;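 active = activation above its plate's cutoff, the mean activation of sample wells plus 3 SD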
M5 antag: blocks acetylcholine activation of human M5 receptor; P08912; CHO-hM5 cells, Fluo-8 calcium fluorescence, ACh EC80; inhibition, % at 3 µM; 360,000 compounds, 0.59% hits; AID 624040;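 active = inhibition above a per-plate cutoff, the mean of that plate's test compounds plus 3 SD, cut at about 27% in these data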;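 also: 0% = acetylcholine EC80 with DMSO and 100% = DMSO without agonist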
M4 antag: CHRM4 antagonism in calcium assay | CHO-hM4 cells, ACh EC80, Fluo-8 calcium fluorescence | inhibition, % at 3 µM | 360,000 compounds, 0.73% hits;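 active = inhibition above its plate's cutoff, the mean inhibition of sample wells plus 3 SD, cut at about 27% in these data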;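 also: 0% = acetylcholine EC80 with DMSO and 100% = DMSO without agonist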
Numbers without * were called inactive; ! = not confirmed by another sample.

SMILES | M4 ag | M5 PAM | M5 ag | M4 PAM | M5 antag | M4 antag
CCOc1c(Cl)cc(/C=C/C(=O)N(CC)CC(=O)NCc2cccs2)cc1OC | 3 | -9 | -4 | -1 | 8 | -6
O=C(Nc1ccc(F)cc1)Nc1cccnc1Cl | 3 | -7 | 3 | -17 | 1 | 32*
Cc1ccc(S(=O)(=O)NCCN2CCNC2=O)cc1 | 0 | 10 | 4 | 34* | -9 | -21
COC(=O)c1ccc2c(=O)n(Cc3ccc(C(=O)NC4CCCC4)cc3)c(=S)[nH]c2c1 | 2 | 3 | 2 | 21* | -2 | 1
NC(=O)c1cccc2c(=O)oc3ccccc3c12 | 1 | 19* | -2 | 6 | -10 | -5
CCC1CCCCN1CCCNC(=O)c1cn(CC)c2ccc(S(=O)(=O)N(C)C3CCCCC3)cc2c1=O (stereo unspecified) | 0 | -4 | -8 | -11 | 2 | 33*
CCOC(=O)CC1=CCc2c1ccc(OC)c2OC | 0 | -4 | -2 | -4 | 20 | 6
Cc1cc2cc(CNC(=O)c3ccc(S(=O)(=O)N(C)C)cc3)ccc2n1C | 2 | -4 | -1 | -7 | 2 | -3
CCN(CC)CCC(C)OC(c1ccccc1)c1ccccc1 (stereo unspecified) | 2 | -33 | -13 | -22 | 38* | 6
CCCCCNC(=O)C(c1cc2ccccc2o1)n1c(=O)c(-c2ccco2)nc2ccccc21 (stereo unspecified) | 1 | 8 | 0 | 27* | -10 | -11
CCCCCCN1C2=NCCN2c2ccccc21 | 3 | 1 | -5 | -22 | 0 | 29*
CCNc1ccc(Br)cc(C(=O)/C=C/c2c(Cl)cccc2Cl)c1=O | 3 | 4 | 1 | -2 | 10 | 38*
COc1ccc(C(=O)C2CCCN(Cc3cn(C)nc3-c3ccccc3)C2)cc1F (stereo unspecified) | 82* | -6 | -2 | -24 | 5 | 40*
Nc1nonc1-n1nnc(C(=O)N/N=C/c2cccs2)c1-c1ccc2c(c1)OCO2 | 69* | -2 | 57* | -4 | -21 | -11
Cc1ccc(CNC(=O)CCc2nc3ccccc3c(=O)[nH]2)cc1 | 0 | 36* | -5 | -3 | -10 | 2
C=CC(O)(C#CCN(CC)CC)c1ccccc1 (stereo unspecified) | 1 | -23 | -6 | -15 | 15 | 12
CCNC(=O)C1(C)CCCN1C(=O)c1ccc(C#N)cc1 (stereo unspecified) | 1 | -1 | 0 | 3 | -4 | -9
O=C(O)c1ccc(NC(=O)c2ccccc2NC(=O)c2cccc(Br)c2)cc1 | 1 | 2 | 3 | 1 | -3 | -1
Cc1cccc(C(=O)Nc2ccc(C(=O)/C=C/c3cccnc3)cc2)c1 | 9 | -8 | 0 | -2 | 4 | -8
Fc1ccc([C@@H]2CCNC[C@H]2COc2ccc3c(c2)OCO3)cc1 | 15 | -19 | 7 | -17 | 30*! | 34*!
COc1cc(NC(=O)COC(=O)c2ccccc2F)cc(OC)c1 | 1 | 4 | -2 | 3 | 1 | 29*
COC(=O)c1ccc(CN2CCC(CO)(CCOc3ccccc3)CC2)cc1 | 4 | -29 | -16 | -16 | 27* | 48*
C=CCN1C(=O)c2ccccc2Sc2ccc(C(=O)N3CCN(C)CC3)cc21 | 1 | 0 | -1 | 0 | 0 | 4
CC(=O)Nc1ccc(NC(=O)c2nc(S(=O)(=O)Cc3cccc(C)c3)ncc2Cl)cc1 | 0 | -7 | -6 | -7 | 17 | 18
CC(=O)Nc1ccc(Sc2ncccc2C(=O)Nc2ccc(OC(F)(F)F)cc2)cn1 | 142* | -17 | 76* | -40 | 57* | 73*
SMILES | M4 ag | M5 PAM | M5 ag | M4 PAM | M5 antag | M4 antag
CCCCOc1ccc(C(O)(CCN2CCOCC2)c2ccccc2)cc1 (stereo unspecified) | 3 | -5 | -6 | 0 | 5 | -8
CCOC(=O)C(C(=O)OCC)c1cc(Br)c2noc3c2c1C(=O)c1ccccc1-3 | 8 | 3 | 6 | -6 | 33* | 54*
CN1CCN(CCCN2c3ccccc3Sc3ccc(C(F)(F)F)cc32)CC1 | 5 | -24 | -11 | -6 | 8 | 85*!
Cc1ccc(C(=O)Nc2ccccc2N2CCCC2)s1 | 0 | -5 | 1 | -4 | 1 | -4
Cc1c(-n2cc(C(=O)c3cc(F)ccc3O)cc(C#N)c2=O)c(=O)n(-c2ccccc2)n1C | 3 | 1 | 2 | 1 | 0 | -4
C=CCNc1nc(C(=O)OCC(=O)Nc2c(Cl)cccc2C(F)(F)F)cs1 | 0 | 1 | 3 | 10 | -7 | -4
CCOC(=O)Nc1ccc2c(c1)N(C(=O)C(C)N1CCCC1)c1ccccc1CC2 (stereo unspecified) | 1 | -24 | -7 | -16 | 24 | 60*
C/C(CC(=O)Nc1ccc(Cl)cc1Cl)=N\NC(=O)C(=O)N1CCCC1 | 0 | 2 | -1 | -3 | 0 | -1
Cc1ccccc1C(=O)NC1CCN(CC(=O)Nc2c(C)cccc2C)CC1 | 3 | 32* | -7 | 29* | -6 | -7
CC(=O)Nc1ccc(CN2CCN(C3CCCCC3)C(CCO)C2)cc1 (stereo unspecified) | 0 | -4 | -14 | -35 | 7 | 15
NS(=O)(=O)c1ccc(N=Nc2c(O)ccc3ccccc23)cc1 | 1 | 1 | -1 | -4 | 4 | -3
Cc1ccc(C)c(N2CCN(S(=O)(=O)c3ccc4c(c3)NC(=O)CO4)CC2)c1 | -1 | 2 | -3 | -9 | -7 | -19
Cc1noc(C)c1COc1ccccc1C(=O)NCc1ccccc1Cl | 6 | -38 | 0 | 1 | 99* | -7
COc1ccc(-c2csc(N(CCCN3CCOCC3)C(=O)c3ccco3)n2)cc1 | 16 | -12 | -2 | -10 | 18 | 36*
COCCN1CCN(C(=O)C2CCC(=O)N(Cc3cccc(C(F)(F)F)c3)C2)CC1 (stereo unspecified) | 3 | 2 | -3 | 5 | 2 | 2
CCc1ccc(NC(=O)c2nc(S(=O)(=O)Cc3ccccc3)ncc2Cl)cc1 | 3 | -8 | -6 | -12 | 20 | 68*
O=C1N/C(=N\S(=O)(=O)Cc2ccccc2)S/C1=C/c1cc([N+](=O)[O-])ccc1O | 50* | -38 | 89* | -41 | 40* | 19
COc1ccccc1COC(=O)C(NC(=O)c1ccc(C)cc1)C(C)C (stereo unspecified) | 2 | 0 | -4 | -1 | -2 | -3
Nc1nonc1-n1nnc(C(=O)N/N=C/c2ccccc2Cl)c1CN1CCOCC1 | 0 | -2 | -7 | 16* | 7 | -6
COc1cccc(-c2nc(CS(=O)(=O)CC(=O)N3CCN(C)CC3)c(C)o2)c1 | 2 | -22 | 52* | 1 | -4 | -26
C[C@H](CO)N1C[C@H](C)[C@@H](CN(C)S(=O)(=O)c2ccc(F)cc2)Oc2ccc(NC(=O)CCN3CCOCC3)cc2C1=O | 2 | 2 | 1 | 15 | 2 | -4
N#Cc1ccccc1OCCCN1CCC(C(O)(c2ccccc2)c2ccccc2)CC1 | 14 | -20 | -3 | -13 | 11 | 27*
COCCN(CC(=O)Nc1cccc(C)c1C)C(=O)c1cc(-c2ccncc2)nc2ccccc12 | 26 | -32 | 5 | -9 | 7 | -10
O=C(Nc1sc2c(c1C(=O)NCC(O)CO)CCCC2)c1ccccc1 (stereo unspecified) | 1 | 1 | 1 | -5 | 14 | 6
